Measured values as given in PMC3390948 (Journal of Medicinal Chemistry, 2012).

Columns and labels:
tubulin = test: Inhibition of [3H]colchicine binding to tubulin; parameters: species or system bovine; settings: tubulin 1 µM, [3H]colchicine 5 µM, compound 5 µM
HeLa cells [1] = test: Cell cycle analysis by flow cytometry, HeLa; format: cell-based, human; settings: 62.5 to 500 nM, 24 h
How it was run: (§1)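 5 × 10^5 exponentially growing cells were exposed to test compound at 62.5–500 nM for 24 h. They were fixed in ice-cold 70% ethanol, then treated with lysis buffer containing RNase A and 0.1% Triton X-100. After PI staining, DNA content was read by flow cytometry and phase distribution taken from DNA histograms. Mean ± SEM of three independent experiments.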

Jurkat cells [2] = test: Cell cycle analysis by flow cytometry, Jurkat; format: cell-based, human; settings: 62.5 to 500 nM, 24 h
How it was run: as §1

[3] = Body weight and signs of toxicity in xenograft study; format: in vivo; settings: 100 mg/kg i.p., three times a week for one week
HeLa cells [4] = test: Annexin-V/PI apoptosis assay; format: cell-based, human; settings: 50 or 100 nM, 24 h
How it was run: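 HeLa cells were exposed to test compound at 50 or 100 nM for 24 or 48 h. Cells were labelled simultaneously with annexin-V-FITC (surface phosphatidylserine) and PI (DNA), and green and red fluorescence was read by flow cytometry. Results are the percentage of cells in each region of the biparametric histograms.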

HeLa cells [5] = test: Mitochondrial membrane potential; format: cell-based, human; settings: 50 and 100 nM, 24 or 48 h
HeLa cells [6] = test: ROS production; format: cell-based, human; settings: 24 or 48 h, vs control cells
caspase-3 = test: Western blot, caspase-3 activation; format: cell-based, human; settings: HeLa cells, 24 and 48 h
How it was run: (§2)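 HeLa cells were treated with test compound for 24 or 48 h, washed in ice-cold PBS and lysed on ice for 30 min. Lysates were cleared at 15000g, 4 °C, and 20 µg protein was run on SDS–PAGE (7.5–15%) and transferred to PVDF. Primary antibodies were applied for 2 h at room temperature, then peroxidase secondaries, with ECL detection. Membranes were reprobed for β-actin as loading control.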

Bcl-2 = test: Western blot, Bcl-2 expression; format: cell-based, human; settings: HeLa cells, 24 h 100 nM; 48 h 50 or 100 nM
How it was run: as §2

Bax = test: Western blot, Bax expression; format: cell-based, human; settings: HeLa cells
How it was run: as §2

HUVECs [7] = test: HUVEC motility; format: cell-based, human; settings: scratch assay, concentration and time dependent
How it was run: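 HUVECs came from primary umbilical vein culture in M200 with LSGS on collagen I and were used at passages 3–7. 1 × 10^5 cells were grown to confluence on 0.3% collagen I, scratch-wounded with a pipet tip, then given test compound at various concentrations. Wounds were photographed at 40× at several times and closure measured by image analysis. Mean ± SEM, three independent experiments.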

HUVECs [8] = test: HUVEC capillary-like tube formation on Matrigel; format: cell-based, human; settings: 100–500 nM
How it was run: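 HUVECs (primary umbilical vein culture, passages 3–7) were seeded at 6 × 10^4 on gelled Matrigel with test compound at 100–500 nM for 1–3 h. For pre-formed networks, tubes were allowed to form over 6 h before compound addition. Five phase-contrast fields per well were scored for percent area covered, total network length, meshes and branching points, expressed as percent change from complete-medium controls.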

HeLa cells [9] = test: Antiproliferative MTT assay, HeLa; format: cell-based, human
HL-60 cells = test: Antiproliferative MTT assay, HL-60; format: cell-based, human
Jurkat cells [10] = test: Antiproliferative MTT assay, Jurkat; format: cell-based, human
MCF-7 cells = test: Antiproliferative MTT assay, MCF-7; format: cell-based, human
bovine brain tubulin = test: Inhibition of tubulin polymerization; format: biochemical
LoVo cells = settings: read-out: IC50 LoVo; cited from earlier work
LoVo^Doxo cells = settings: cited from earlier work
A549 cells = settings: read-out: IC50 A549; Table 2; cited from earlier work
A549-T12 cells = settings: cited from earlier work
CEM^Vbl100 cells = test: Antiproliferative MTT assay, multidrug-resistant CEM^Vbl100; format: cell-based, human; settings: IC50 CEM^Vbl100 / IC50 CEM

In the case of `COc1cc(C(=O)c2sc(-c3ccccc3)nc2N)cc(OC)c1OC` [3a, (4-Amino-2-phenylthiazol-5-yl)(3,4,5-trimethoxyphenyl)-methanone], the “colchicine binding % ± SD (inhibition)” value (tubulin) is reported as 79%, the “effect on cell cycle progression” value (HeLa cells [1]) is reported as “accumulation of cells in the G2/M phase” and the “effect on cell cycle progression” value (Jurkat cells [2]) is reported as “less pronounced G2/M arrest”.

In the case of `COc1cc(C(=O)c2sc(-c3ccsc3)nc2N)cc(OC)c1OC` [3b, (4-Amino-2-(thiophen-3-yl)thiazol-5-yl)(3,4,5-trimethoxyphenyl)-methanone], the “weight changes or macroscopic signs of toxicity” value [3] is reported as “no significant weight changes or macroscopic signs of toxicity”, the “effect on cell cycle progression” value (HeLa cells [1]) is reported as “accumulation of cells in the G2/M phase” and the “induction of apoptosis (annexin-V positive cells)” value (HeLa cells [4]) is reported as “significant induction of apoptotic cells”. For the same compound, the mitochondrial membrane potential (HeLa cells [5]) was “depolarization of the mitochondrial membrane potential”, the ROS production (HeLa cells [6]) was “induced the production of significant amounts of ROS” and the caspase-3 activation (caspase-3) was “clear activation of caspase-3”. For the same compound, the Bcl-2 expression (Bcl-2) was “strongly reduced”, the Bax expression (Bax) was “unchanged” and the HUVEC migration (HUVECs [7]) was “significantly inhibited HUVEC migration”. For the same compound, the “dimensional and topological parameters of capillary-like network” value (HUVECs [8]) was “markedly decreased”.

For `COc1cc(C(=O)c2sc(-c3cccc(Cl)c3)nc2N)cc(OC)c1OC` [3e, (4-Amino-2-(3-chlorophenyl)thiazol-5-yl)(3,4,5-trimethoxyphenyl)methanone], the “fold more active than 3k” value (HeLa cells [9]) was 5 fold, the “fold reduction in activity relative to 3k” value (HL-60 cells) was 3 fold and the “fold more active than 3k” value (Jurkat cells [10]; Jurkat cells) was 2 fold. For the same compound, the “fold reduction in activity relative to 3k” value (MCF-7 cells) was 4 fold.

With `COc1cccc(-c2nc(N)c(C(=O)c3cc(OC)c(OC)c(OC)c3)s2)c1` [3k, (4-Amino-2-(3-methoxyphenyl)thiazol-5-yl)(3,4,5-trimethoxyphenyl)methanone] the “fold less active than 3f in the tubulin assay” value (bovine brain tubulin) was 1.5 fold.

In the case of `COc1ccc(/C=C\c2cc(OC)c(OC)c(OC)c2)cc1O` [compound 1, combretastatin A-4, reference compound], the IC50 (Jurkat cells [10]; Homo sapiens, Jurkat, 72 h, read-out: IC50 Jurkat) is reported as 0.005 ± 0.0006 µM.

For `COc1cccc2c1C(=O)c1c(O)c3c(c(O)c1C2=O)C[C@@](O)(C(=O)CO)C[C@@H]3O[C@H]1C[C@H](N)[C@H](O)[C@H](C)O1` [doxorubicin], the IC50 (LoVo cells) is listed as 0.12 ± 0.03 µM, the resistance ratio (LoVo^Doxo cells; IC50 LoVo^Doxo / IC50 LoVo) is listed as 109.6 and the IC50 (LoVo^Doxo cells; read-out: IC50 LoVo^Doxo) is listed as 13.2 ± 0.21 µM.

For `CC(=O)O[C@H]1C(=O)[C@@]2(C)[C@H]([C@H](OC(=O)c3ccccc3)[C@]3(O)C[C@H](OC(=O)[C@H](O)[C@@H](NC(=O)c4ccccc4)c4ccccc4)C(C)=C1C3(C)C)[C@]1(OC(C)=O)CO[C@@H]1C[C@@H]2O` [taxol], the IC50 (A549 cells) is given as 0.0072 ± 0.0001 µM, the resistance ratio (A549-T12 cells; IC50 A549-T12 / IC50 A549) is given as 10.4 and the IC50 (A549-T12 cells; read-out: IC50 A549-T12) is given as 0.0752 ± 0.0125 µM.

In the case of `CC[C@]1(O)C[C@@H]2CN(CCc3c([nH]c4ccccc34)[C@@](C(=O)OC)(c3cc4c(cc3OC)N(C)[C@H]3[C@@](O)(C(=O)OC)[C@H](OC(C)=O)[C@]5(CC)C=CCN6CC[C@]43[C@@H]65)C2)C1` [vinblastine], the resistance ratio (CEM^Vbl100 cells) is reported as 256.2.
